Measured values from ChEMBL document CHEMBL1135551, “N-Acylvanillamides: development of an expeditious synthesis and discovery of new acyl templates for powerful activation of the vanilloid receptor” (J Med Chem, 2002).

Tests used:
[1] = target: T1, Transient receptor potential cation channel subfamily V member 1 (Homo sapiens, UniProt Q8NER1); assay: Percent absolute effect obtained with ionomycin, measured by the entry of [Ca2+] into human embryonic kidney HEK293 cells overexpressing hVR1; assay type: functional, cell-based
Summary of the method: (§1)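 HEK-293 cells overexpressing human VR1, grown in MEM with nonessential amino acids, 10% FCS, 0.2 mM glutamine at 37 °C; plated on poly-L-lysine a day before. Cells loaded 2 h at 25 °C with 4 µM Fluo-3 methyl ester, washed, trypsinized, suspended in Tyrode pH 7.4 without BSA.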

[2] = target: T1, Transient receptor potential cation channel subfamily V member 1; assay: Concentration necessary to induce a relative half-maximal response measured by the entry of [Ca2+] into human embryonic kidney HEK293 cells overexpressing the human VR1; assay type: functional, cell-based; summary of the method: as §1

T1 sequence (Q8NER1 whole entry): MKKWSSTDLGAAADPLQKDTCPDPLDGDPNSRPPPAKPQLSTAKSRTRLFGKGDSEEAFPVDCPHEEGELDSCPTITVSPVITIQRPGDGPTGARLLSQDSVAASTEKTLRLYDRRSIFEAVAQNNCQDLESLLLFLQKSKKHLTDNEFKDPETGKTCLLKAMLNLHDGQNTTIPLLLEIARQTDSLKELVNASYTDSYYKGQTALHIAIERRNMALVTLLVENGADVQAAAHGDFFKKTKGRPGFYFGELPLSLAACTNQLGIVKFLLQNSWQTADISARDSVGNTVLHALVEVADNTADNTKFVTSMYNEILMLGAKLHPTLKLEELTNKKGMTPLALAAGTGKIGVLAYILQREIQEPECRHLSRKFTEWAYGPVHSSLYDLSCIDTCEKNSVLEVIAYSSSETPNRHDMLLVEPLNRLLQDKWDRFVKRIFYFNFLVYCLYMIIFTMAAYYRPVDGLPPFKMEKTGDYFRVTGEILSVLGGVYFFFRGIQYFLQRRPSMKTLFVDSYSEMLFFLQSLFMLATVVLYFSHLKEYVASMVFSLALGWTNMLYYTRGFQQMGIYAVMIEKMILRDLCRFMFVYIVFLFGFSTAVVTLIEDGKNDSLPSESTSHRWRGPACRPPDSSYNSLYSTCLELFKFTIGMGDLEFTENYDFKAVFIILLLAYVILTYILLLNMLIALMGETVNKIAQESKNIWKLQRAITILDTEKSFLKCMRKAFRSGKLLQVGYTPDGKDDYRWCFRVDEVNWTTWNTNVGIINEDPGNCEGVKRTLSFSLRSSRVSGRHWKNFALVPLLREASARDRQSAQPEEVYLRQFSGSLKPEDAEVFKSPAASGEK

Molecule CCCCCCCC[C@@H]1C[C@@H]1CCCCCCCC(=O)NCc1ccc(O)c(OC)c1 has a Response [1] of 86.7% and an EC50 [2] of 1.26 nM.
CCCCCC[C@@H](O)CCCCCCCCCCC(=O)NCc1ccc(O)c(OC)c1 was tested, and the Response [1] was 69.7% and the EC50 [2] was 5.01 nM.
CCCCCC/C=C/C#CCCCCCCCC(=O)NCc1ccc(O)c(OC)c1 showed a Response [1] of 70.7% and an EC50 [2] of 1.26 nM.
With CCCCCCCCC#CCCCCCCCC(=O)NCc1ccc(O)c(OC)c1 the Response [1] was 73.7% and the EC50 [2] was 12.6 nM.
Molecule CCCCCCCC[C@H]1C[C@H]1CCCCCCCCCCCC(=O)NCc1ccc(O)c(OC)c1 has a Response [1] of 91% and an EC50 [2] of 79.4 nM.
With COc1cc(CNC(=O)/C=C(\C)CCC=C(C)C)ccc1O the Response [1] was 70.9% and the EC50 [2] was 39.8 nM.
With COc1cc(CNC(=O)C2C(C(=O)NCc3ccc(O)c(OC)c3)[C@H]3C=C[C@@H]2C3)ccc1O (stereo in doubt; cis) the Response [1] was 16.4%.
With COc1cc(CNC(=O)CCCCCCCC/C=C/CCCCCCCCC(=O)NCc2ccc(O)c(OC)c2)ccc1O the Response [1] was 85.7% and the EC50 [2] was 1.58 nM.
Molecule CCCCCC[C@H](C/C=C\CCCCCCCC(=O)NCc1ccc(O)c(OC)c1)OC(C)=O has a Response [1] of 93.5%.
Work on CCCCCCCC/C=C\CCCCCCCC(=O)NCc1ccc(O)c(OC)c1 [OLVANIL] yielded a Response [1] of 67.2% and an EC50 [2] of 0.501 nM.
Molecule C=CCCCCCCCCC(=O)NCc1ccc(O)c(OC)c1 has a Response [1] of 85% and an EC50 [2] of 2 nM.
COc1cc(CNC(=O)[C@H]2[C@@H](C=C(C)C)C2(C)C)ccc1O showed a Response [1] of 85% and an EC50 [2] of 200 nM.
Molecule COc1cc(CNC(=O)CC[C@H](C)[C@@H]2CC[C@H]3[C@@H]4[C@@H](O)C[C@H]5C[C@@H](O)CC[C@@]5(C)[C@H]4C[C@@H](O)[C@]32C)ccc1O has a Response [1] of 5.8%.
For COc1cc(CNC(=O)C2CC2(C)CCCC(C)CCCC(C)CCCC(C)C)ccc1O (configuration not stated), the Response [1] was 91.2% and the EC50 [2] was 2.51 nM.
COc1cc(CNC(=O)[C@]23CC[C@@H](C)[C@H](C)[C@H]2C2=CC[C@@H]4[C@@]5(C)CC[C@H](O)C(C)(C)[C@@H]5CC[C@@]4(C)[C@]2(C)CC3)ccc1O was tested, and the Response [1] was 14.3%.
CCCCCCCC/C=C\CCCCCCCCCCC(=O)NCc1ccc(O)c(OC)c1 showed a Response [1] of 91.4% and an EC50 [2] of 3.16 nM.
For COc1cc(CNC(=O)/C=C(C)/C=C/C=C(C)/C=C/C2=C(C)CCCC2(C)C)ccc1O, the Response [1] was 92.6% and the EC50 [2] was 3.98 nM.
Work on CCCCC/C=C\C/C=C\C/C=C\C/C=C\CCCC(=O)NCc1ccc(O)c(OC)c1 yielded a Response [1] of 74.8% and an EC50 [2] of 0.501 nM.
In the case of COc1cc(CNC(=O)CCCC/C=C/C(C)C)ccc1O, the Response [1] is reported as 65.4%.
For COc1cc(CNC(=O)CCCCCCCCCCCCCCCCCCC(=O)NCc2ccc(O)c(OC)c2)ccc1O, the Response [1] was 83.4% and the EC50 [2] was 501 nM.
C=C(C(=O)NCc1ccc(O)c(OC)c1)[C@H]1CC[C@]2(C)CCC[C@](C)(O)[C@H]2C1 was tested, and the Response [1] was 78.9% and the EC50 [2] was 200 nM.
Molecule C=C(C)[C@@H]1CC[C@]2(C(=O)NCc3ccc(O)c(OC)c3)CC[C@]3(C)[C@H](CC[C@@H]4[C@@]5(C)CC[C@H](O)C(C)(C)[C@@H]5CC[C@]43C)[C@@H]12 has a Response [1] of 88.6% and an EC50 [2] of 126 nM.
Molecule COc1cc(CNC(=O)/C=C(\C)CC/C=C(\C)CCC=C(C)C)ccc1O has a Response [1] of 79.9% and an EC50 [2] of 0.501 nM.
COc1cc(CNC(=O)/C=C(\C)CCC[C@H](C)CCC[C@H](C)CCCC(C)C)ccc1O showed a Response [1] of 85% and an EC50 [2] of 2 nM.
For CCCCCCCCCCCCCCCCCC(=O)NCc1ccc(O)c(OC)c1, the Response [1] was 32.4%.
For C/C=C/C=C/C(=O)NCc1ccc(O)c(OC)c1, the Response [1] was 34.6%.
Work on COc1cc(CNC(=O)[C@@]2(C)CCC[C@@]3(C)[C@H]2CC=C2C=C(C(C)C)CC[C@@H]23)ccc1O yielded a Response [1] of 37.5%.
C=C(C)[C@H]1CC=C(C(=O)NCc2ccc(O)c(OC)c2)CC1 was tested, and the Response [1] was 74.5% and the EC50 [2] was 794 nM.
COc1cc(CNC(=O)C2C(C(=O)NCc3ccc(O)c(OC)c3)[C@H]3C=C[C@@H]2C3)ccc1O (stereo in doubt; trans) gave a Response [1] of 37.2%.
Molecule CCCCCCC(=O)CCCCCCCCCCC(=O)NCc1ccc(O)c(OC)c1 has a Response [1] of 67% and an EC50 [2] of 6.31 nM.
For COc1cc(CNC(=O)CCCCCCCCC2CC2)ccc1O, the Response [1] was 96.2% and the EC50 [2] was 3.16 nM.
CCCCCC[C@@H](O)CC1CC1CCCCCCCC(=O)NCc1ccc(O)c(OC)c1 (some centres not stated) was tested, and the Response [1] was 98% and the EC50 [2] was 5.01 nM.
For CCCCCC[C@@H](O)C/C=C\CCCCCCCC(=O)NCc1ccc(O)c(OC)c1, the Response [1] was 85% and the EC50 [2] was 3.16 nM.
